Laboratory results: ChEMBL document CHEMBL1132497, “Synthesis and SAR of adatanserin: novel adamantyl aryl- and heteroarylpiperazines with dual serotonin 5-HT(1A) and 5-HT(2) activity as potential anxiolytic and antidepressant agents” (J Med Chem, 1999)

Key:
[1] = molecular target: T1, 5-hydroxytryptamine receptor 1A (Rattus norvegicus, UniProt P19327); test: Antagonist activity against rat hippocampal tissue 5-hydroxytryptamine 1A receptor; assay type: functional, tissue-based, Hippocampus
T1 sequence (P19327 whole entry): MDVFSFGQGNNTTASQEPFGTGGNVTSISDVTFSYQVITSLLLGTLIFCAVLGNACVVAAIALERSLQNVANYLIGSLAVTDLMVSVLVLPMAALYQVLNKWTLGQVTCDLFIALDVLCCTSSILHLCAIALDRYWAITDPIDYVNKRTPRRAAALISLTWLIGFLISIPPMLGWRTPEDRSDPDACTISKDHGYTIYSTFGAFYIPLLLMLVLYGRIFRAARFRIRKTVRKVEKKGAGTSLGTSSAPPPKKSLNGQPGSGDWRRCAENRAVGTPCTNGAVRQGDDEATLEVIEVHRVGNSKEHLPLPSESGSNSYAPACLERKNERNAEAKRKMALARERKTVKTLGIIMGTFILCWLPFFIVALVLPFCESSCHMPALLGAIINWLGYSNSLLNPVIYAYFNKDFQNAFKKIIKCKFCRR

[2] = molecular target: Serotonin 2 (5-HT2) receptor (Rattus norvegicus, UniProt P30994+P08909+P14842); test: Inhibitory activity against rat cortical 5-hydroxytryptamine 2 receptor; assay type: protein assay
Outline: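 Cortical membranes from male Sprague–Dawley rats, incubated 15 min at 37 °C in 50 mM Tris pH 7.6 with 1.0 nM [3H]ketanserin and a range of drug concentrations. Nonspecific binding defined with 100 μM methysergide. Run by filtration and counting.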

[3] = molecular target: D(2) dopamine receptor (Rattus norvegicus) (UniProt P61169); test: Inhibitory activity against Dopamine receptor D2 of rat limbic tissue at 1 uM; assay type: tissue-based; settings: Limbic system
[4] = molecular target: D(2) dopamine receptor (Rattus norvegicus, UniProt P61169); test: Inhibitory activity against rat limbic tissue Dopamine receptor D2; assay type: tissue-based, Limbic system
Outline: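 Rat limbic membranes, handled as in the 5-HT2 assay: 15 min at 37 °C, 50 mM Tris pH 7.6, drug concentration range. 30 nM ketanserin in all tubes to block 5-HT2 sites. Nonspecific binding defined with 10 μM sulpiride. Filtration and counting.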

[5] = molecular target: T2, 5-hydroxytryptamine receptor 1A (Rattus norvegicus) (UniProt P19327); test: Inhibitory activity against 5-hydroxytryptamine 1A receptor of rat hippocampal tissue at 1 uM; assay type: tissue-based; settings: Hippocampus
T2 sequence (whole entry): T1 sequence (P19327 whole entry)

Chain of D(2) dopamine receptor (P61169 whole entry): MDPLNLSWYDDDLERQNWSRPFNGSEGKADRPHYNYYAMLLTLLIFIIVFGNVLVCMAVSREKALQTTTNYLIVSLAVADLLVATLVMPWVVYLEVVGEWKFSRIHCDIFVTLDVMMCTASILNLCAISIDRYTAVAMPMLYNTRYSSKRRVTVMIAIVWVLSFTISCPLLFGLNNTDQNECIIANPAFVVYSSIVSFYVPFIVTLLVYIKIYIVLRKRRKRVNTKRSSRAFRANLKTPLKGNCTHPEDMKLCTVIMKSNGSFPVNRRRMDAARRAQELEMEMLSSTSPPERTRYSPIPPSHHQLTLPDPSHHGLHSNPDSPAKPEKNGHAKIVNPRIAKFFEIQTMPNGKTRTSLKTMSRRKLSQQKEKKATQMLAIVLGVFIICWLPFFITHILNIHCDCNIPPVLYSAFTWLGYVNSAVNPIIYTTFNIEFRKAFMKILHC
Chain of D(2) dopamine receptor (Rattus norvegicus) (P61169 whole entry): as above

Compound | Ki [1] [nM] | Ki [2] [nM] | inhibition [3] [%] | Ki [4] [nM] | inhibition [5] [%]
O=C(NCCN1CCN(c2ccc(Cl)cc2)CC1)C12C[C@H]3C[C@@H](C1)C[C@@H](C2)C3 | 96 |  |  |  | 
Cl.Cl.O=C(NCCCN1CCN(c2cccc(Cl)c2)CC1)NC12C[C@H]3C[C@@H](C1)C[C@@H](C2)C3 | 45 | 277 | 38 |  | 
Cl.Cl.O=C(NCCCN1CCN(c2ncccn2)CC1)NC12C[C@H]3C[C@@H](C1)C[C@@H](C2)C3 | 7 | 1600 |  | > 10000 | 
C[C@@]12C[C@@H]3C[C@@H](CC(CC(=O)OCCN4CCN(c5cccc(Cl)c5)CC4)(C3)C1)C2 |  |  | 19 |  | 34
COc1ccccc1N1CCN(CCOC(=O)CC23C[C@H]4C[C@@H](C2)C[C@](C)(C4)C3)CC1 |  |  | 97 |  | 86
O=C(NCCCN1CCN(c2cccc(Cl)c2)CC1)C12C[C@H]3C[C@@H](C1)C[C@@H](C2)C3 | 19 |  | 32 |  | 
COc1ccccc1N1CCN(CCOC(=O)C23C[C@H]4C[C@@H](C2)C[C@@H](C3)C4)CC1.Cl.Cl | 2.5 | 712 |  | 13.5 | 
Cl.Cl.O=C(NCCN1CCN(c2ncccn2)CC1)C12CC3CC(CC1C3)C2 | 2.4 | 262 | 67 |  | 
CN(CCN1CCN(c2ncccn2)CC1)C(=O)C12C[C@H]3C[C@@H](C1)C[C@@H](C2)C3 | 60 |  |  |  | 
C[C@@]12C[C@@H]3C[C@@H](CC(CC(=O)OCCN4CCN(c5ncccn5)CC4)(C3)C1)C2 |  |  | 39 |  | 72
COc1ccccc1N1CCN(CCOC(=O)C23CC4C[C@@H](C[C@H]2C4)C3)CC1 | 4.8 |  | 100 |  | 
C[C@@]12C[C@@H]3C[C@@H](CC(CC(=O)NCCN4CCN(c5ncccn5)CC4)(C3)C1)C2 | 30 |  |  |  | 
O=C(N[C@@H](Cc1ccccc1)CN1CCN(c2ncccn2)CC1)C12C[C@H]3C[C@@H](C1)C[C@@H](C2)C3 | 1 | 1360 |  | 1690 | 
Cl.Cl.O=C(NCCCN1CCN(c2ncccn2)CC1)C12C[C@H]3C[C@@H](C1)C[C@@H](C2)C3 | 89 | 21 | 6 |  | 
Cl.Cl.Cl.O=C(CCN1CCN(c2ncccn2)CC1)NC12C[C@H]3C[C@@H](C1)C[C@@H](C2)C3 | 131 | 47 | 14 |  | 
O=C(NCCN1CCN(c2cccc(C(F)(F)F)c2)CC1)C12CC3CC(CC1C3)C2 |  |  | 73 |  | 83
Cl.Cl.O=C(OCCN1CCN(c2ncccn2)CC1)C12C[C@H]3C[C@@H](C1)C[C@@H](C2)C3 | 8.5 | 2180 |  | 708 | 
C[C@@]12C[C@@H]3C[C@@H](CC(CC(=O)OCCCN4CCN(c5cccc(C(F)(F)F)c5)CC4)(C3)C1)C2 |  |  |  |  | 56
O=C(NCCN1CCN(C(c2ccc(Cl)cc2)c2ccc(Cl)cc2)CC1)NC12C[C@H]3C[C@@H](C1)C[C@@H](C2)C3 |  |  |  |  | 9
Cl.Cl.O=C(N[C@H](Cc1ccccc1)CN1CCN(Cc2ccccc2)CC1)C12C[C@H]3C[C@@H](C1)C[C@@H](C2)C3 | 2.3 | 722 |  | 1400 | 
COc1ccccc1N1CCN(CCOC(=O)NC23C[C@H]4C[C@@H](C2)C[C@@H](C3)C4)CC1 | 40 |  | 95 |  | 
C[C@H](CN1CCN(Cc2ccccc2)CC1)NC(=O)C12C[C@H]3C[C@@H](C1)C[C@@H](C2)C3 | 37 |  | 14 |  | 
O=C(N1CCN(c2ncccn2)CC1)C12C[C@H]3C[C@@H](C1)C[C@@H](C2)C3 |  |  |  |  | 9
O=C(NCCN1CCN(Cc2ccccc2)CC1)C12C[C@H]3C[C@@H](C1)C[C@@H](C2)C3 | 46 |  | 8 |  | 
O=C(OCCCN1CCN(Cc2ccccc2)CC1)C12C[C@H]3C[C@@H](C1)C[C@@H](C2)C3 |  |  |  |  | 63
COc1ccccc1N1CCN(CCCOC(=O)C23CC4C[C@@H](C[C@H]2C4)C3)CC1 | 26 |  | 100 |  | 
C[C@@]12C[C@@H]3C[C@@H](CC(CC(=O)OCCN4CCN(c5cccc(C(F)(F)F)c5)CC4)(C3)C1)C2 |  |  | 29 |  | 35
O=C(NCCN1CCN(c2ncccn2)CC1)NC12C[C@H]3C[C@@H](C1)C[C@@H](C2)C3 | 77 | 71 | 72 |  | 

Compound | Ki [1] [nM] | Ki [2] [nM] | inhibition [3] [%] | Ki [4] [nM] | inhibition [5] [%]
Cl.Cl.O=C(NCCCN1CCN(c2cccc(Cl)c2)CC1)C12CC3CC(CC1C3)C2 | 10 | 4.3 | 31 |  | 
COc1ccccc1N1CCN(C[C@@H](C)NC(=O)C23C[C@H]4C[C@@H](C2)C[C@@H](C3)C4)CC1 | 0.22 |  |  | 21.5 | 
O=C(N[C@H](Cc1ccccc1)CN1CCN(c2ncccn2)CC1)C12C[C@H]3C[C@@H](C1)C[C@@H](C2)C3 | 0.43 | 395 |  | 20 | 
CC(C)(CN1CCN(Cc2ccccc2)CC1)NC(=O)C12C[C@H]3C[C@@H](C1)C[C@@H](C2)C3 |  |  |  |  | 0
O=C(N[C@H](COCc1ccccc1)CN1CCN(Cc2ccccc2)CC1)C12C[C@H]3C[C@@H](C1)C[C@@H](C2)C3 | 62 |  |  | 76 | 
Cl.Cl.O=C(NCCCN1CCN(c2ncccn2)CC1)C12CC3CC(CC1C3)C2 |  | 286 | 27 |  | 
CC(C)(CN1CCN(c2ncccn2)CC1)NC(=O)C12C[C@H]3C[C@@H](C1)C[C@@H](C2)C3 | 127 |  |  |  | 
COc1ccccc1N1CCN(CCCOC(=O)C23C[C@H]4C[C@@H](C2)C[C@@H](C3)C4)CC1.Cl.Cl | 8.5 | 180 |  | 35 | 
C[C@@H](CN1CCN(c2ncccn2)CC1)NC(=O)C12C[C@H]3C[C@@H](C1)C[C@@H](C2)C3 |  |  | 1 |  | 21
O=C(NC12C[C@H]3C[C@@H](C1)C[C@@H](C2)C3)N1CCN(c2cccc(Cl)c2)CC1 |  |  |  |  | 0
O=C(OCCCN1CCN(c2cccc(Cl)c2)CC1)C12C[C@H]3C[C@@H](C1)C[C@@H](C2)C3 |  |  | 67 |  | 80
O=C(NC12C[C@H]3C[C@@H](C1)C[C@@H](C2)C3)OCCN1CCN(c2cccc(Cl)c2)CC1 | 76 |  | 36 |  | 
COc1ccccc1N1CCN(CCCOC(=O)CC23C[C@H]4C[C@@H](C2)C[C@](C)(C4)C3)CC1 | 17 |  | 95 |  | 
C[C@@]12C[C@@H]3C[C@@H](CC(CC(=O)NCCCN4CCN(c5cccc(Cl)c5)CC4)(C3)C1)C2 |  |  |  |  | 81
Cl.Cl.O=C(N[C@@H](Cc1ccccc1)CN1CCN(Cc2ccccc2)CC1)C12C[C@H]3C[C@@H](C1)C[C@@H](C2)C3 | 0.7 | 1890 |  | 3390 | 
C[C@@]12C[C@@H]3C[C@@H](CC(CC(=O)OCCCN4CCN(c5cccc(Cl)c5)CC4)(C3)C1)C2 |  |  |  |  | 58
O=C(OCCCN1CCN(c2ncccn2)CC1)C12C[C@H]3C[C@@H](C1)C[C@@H](C2)C3 |  |  | 33 |  | 72
COc1ccccc1N1CCN(CCC(=O)NC23C[C@H]4C[C@@H](C2)C[C@@H](C3)C4)CC1.Cl.Cl | 9 | 77 |  | 93 | 
O=C(OCCN1CCN(C(c2ccc(F)cc2)c2ccc(F)cc2)CC1)C12C[C@H]3C[C@@H](C1)C[C@@H](C2)C3 |  |  |  |  | 4
CC(C)N(CCN1CCN(c2ncccn2)CC1)C(=O)C12C[C@H]3C[C@@H](C1)C[C@@H](C2)C3 |  |  |  |  | 36
C[C@@]12C[C@@H]3C[C@@H](CC(CC(=O)NCCN4CCN(c5cccc(Cl)c5)CC4)(C3)C1)C2 | 38 |  | 40 |  | 
Cl.Cl.O=C(NCCN1CCN(c2cccc(Cl)c2)CC1)C12CC3CC(CC1C3)C2 | 0.7 | 2.3 | 94 |  | 
O=C(NC12C[C@H]3C[C@@H](C1)C[C@@H](C2)C3)N1CCN(c2ncccn2)CC1 |  |  |  |  | 3
O=C(OCCCN1CCN(c2cccc(C(F)(F)F)c2)CC1)C12C[C@H]3C[C@@H](C1)C[C@@H](C2)C3 |  |  | 54 |  | 75
C[C@@]12C[C@@H]3C[C@@H](CC(CC(=O)NCCCN4CCN(c5ncccn5)CC4)(C3)C1)C2 |  |  | 20 |  | 68
O=C(OCCN1CCN(c2ncccn2)CC1)C12CC3CC(CC1C3)C2 |  |  | 47 |  | 
O=C(NCCN1CCN(c2cccc(Cl)c2)CC1)NC12C[C@H]3C[C@@H](C1)C[C@@H](C2)C3 | 61 | 89 | 56 |  | 
